# Key:
# Type in all cases: functional
# [1] = test system: CCRF-CEM; experiment: Cytotoxicity against human CCRF-CEM cells
# [2] = test system: HL-60(TB); experiment: Cytotoxicity against human HL-60(TB) cells
# In short: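 Tested within the NCI 60-cell-line screen, with GI50 as the read-out. Values are the average of two independent experiments. The lowest concentration tested was 10 nM.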
# [3] = test system: K562; experiment: Cytotoxicity against human K562 cells
# In short: (§1)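 Tested in a 60-cell-line human tumor panel screen; the read-out is growth inhibition, reported as GI50 for each cell line.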
# [4] = test system: SR; experiment: Cytotoxicity against human SR cells
# In short: (§2)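 Cell line run as part of the 60-cell-line screening panel; growth inhibition was reported as a GI50 for each line.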
# [5] = test system: A549; experiment: Cytotoxicity against human A549 cells; in short: as §1
# [6] = test system: HOP-62; experiment: Cytotoxicity against human HOP62 cells; in short: as §1
# [7] = test system: NCI-H226; experiment: Cytotoxicity against human NCI-H226 cells; in short: as §1
# [8] = test system: NCI-H23; experiment: Cytotoxicity against human NCI-H23 cells; in short: as §1
# [9] = test system: COLO 205; experiment: Cytotoxicity against human COLO205 cells; in short: as §1
# [10] = test system: HCC 2998; experiment: Cytotoxicity against human HCC2998 cells; in short: as §1
# [11] = test system: HCT-116; experiment: Cytotoxicity against human HCT116 cells; in short: as §1
# [12] = Cytotoxicity against human HCT15 cells; in short: as §1
# [13] = test system: HT-29; experiment: Cytotoxicity against human HT-29 cells; in short: as §1
# [14] = test system: KM12; experiment: Cytotoxicity against human KM12 cells; in short: as §1
# [15] = test system: SF-268; experiment: Cytotoxicity against human SF268 cells; in short: as §1
# [16] = test system: SF-295; experiment: Cytotoxicity against human SF295 cells; in short: as §1
# [17] = test system: SF-539; experiment: Cytotoxicity against human SF539 cells; in short: as §1
# [18] = test system: SNB-19; experiment: Cytotoxicity against human SNB19 cells; in short: as §1
# [19] = test system: SNB-75; experiment: Cytotoxicity against human SNB75 cells; in short: as §2
# [20] = test system: LOX IMVI; experiment: Cytotoxicity against human LOXIMVI cells; in short: as §1
# [21] = test system: M14; experiment: Cytotoxicity against human M14 cells; in short: as §1
# [22] = test system: MDA-MB-435; experiment: Cytotoxicity against human MDA-MB-435 cells; in short: as §1
# [23] = test system: NCI-H322M; experiment: Cytotoxicity against human NCI-H322M cells; in short: as §1
# [24] = test system: SK-MEL-2; experiment: Cytotoxicity against human SK-MEL-2 cells; in short: as §1
# [25] = Cytotoxicity against human UACC257 cells; in short: as §2
# [26] = Cytotoxicity against human UACC62 cells; in short: as §2
# [27] = test system: IGROV-1; experiment: Cytotoxicity against human IGROV1 cells; in short: as §1
# [28] = Cytotoxicity against human OVCAR4 cells; in short: as §1
# [29] = Cytotoxicity against human OVCAR8 cells; in short: as §1
# [30] = Cytotoxicity against human NCI-ADR-RES cells; in short: as §1
# [31] = test system: SK-OV-3; experiment: Cytotoxicity against human SKOV3 cells; in short: as §1
# [32] = test system: 786-0; experiment: Cytotoxicity against human 786-0 cells; in short: as §1
# [33] = test system: A498; experiment: Cytotoxicity against human A498 cells; in short: as §1
# [34] = test system: ACHN; experiment: Cytotoxicity against human ACHN cells; in short: as §1
# [35] = test system: CAKI-1; experiment: Cytotoxicity against human Caki1 cells; in short: as §1
# [36] = test system: RXF 393; experiment: Cytotoxicity against human RXF393 cells; in short: as §1
# [37] = test system: SN12C; experiment: Cytotoxicity against human SN12C cells; in short: as §1
# [38] = test system: TK-10; experiment: Cytotoxicity against human TK10 cells; in short: as §2
# [39] = Cytotoxicity against human UO31 cells; in short: as §2
# [40] = test system: DU-145; experiment: Cytotoxicity against human DU145 cells; in short: as §1
# [41] = test system: MDA-MB-231; experiment: Cytotoxicity against human MDA-MB-231 cells; in short: as §1
# [42] = test system: BT-549; experiment: Cytotoxicity against human BT549 cells; in short: as §1
# [43] = test system: MDA-MB-468; experiment: Cytotoxicity against human MDA-MB-468 cells; in short: as §1
# [44] = read-out: pLC50 (the source's name) (converted)
structure (smiles),measurement,setting,value
COc1cc(/C=C/c2cc(O)c3ccn(C)c3c2)cc2c1O[C@]1(C)CC[C@@H](O)C(C)(C)[C@H]1C2,GI50,[1],0.38 µM
same,CC50,[1]; [44],> 100 µM
same,TGI,[1]; read-out: pTGI (converted),> 100 µM
same,GI50,[2],1.23 µM
same,CC50,[2]; [44],> 100 µM
same,TGI,[2]; read-out: pTGI (converted),58.9 µM
same,GI50,[3],0.794 µM
same,CC50,[3]; [44],> 100 µM
same,TGI,[3]; read-out: pTGI (converted),> 100 µM
same,GI50,[4],0.468 µM
same,CC50,[4]; [44],> 100 µM
same,TGI,[4]; read-out: pTGI (converted),> 100 µM
same,GI50,[5],4.9 µM
same,CC50,[5]; [44],> 100 µM
same,TGI,[5]; read-out: pTGI (converted),64.6 µM
same,GI50,[6],0.407 µM
same,CC50,[6]; [44],> 100 µM
same,TGI,[6]; read-out: pTGI (converted),5.01 µM
same,GI50,[7],11.5 µM
same,CC50,[7]; [44],64.6 µM
same,TGI,[7]; read-out: pTGI (converted),26.9 µM
same,GI50,[8],2.45 µM
same,CC50,[8]; [44],> 100 µM
same,TGI,[8]; read-out: pTGI (converted),30.2 µM
same,GI50,[9],1.66 µM
same,CC50,[9]; [44],7.08 µM
same,TGI,[9]; read-out: pTGI (converted),3.47 µM
same,GI50,[10],4.57 µM
same,CC50,[10]; [44],> 100 µM
same,TGI,[10]; read-out: pTGI (converted),29.5 µM
same,GI50,[11],1.17 µM
same,CC50,[11]; [44],> 100 µM
same,TGI,[11]; read-out: pTGI (converted),47.9 µM
same,GI50,[12]; HCT-15,0.832 µM
same,CC50,"[12]; HCT-15, read-out: pLC50 (the source's name) (converted)",> 100 µM
same,TGI,"[12]; HCT-15, read-out: pTGI (converted)",4.37 µM
same,GI50,[13],1.86 µM
same,CC50,[13]; [44],63.1 µM
same,TGI,[13]; read-out: pTGI (converted),7.41 µM
same,GI50,[14],1.26 µM
same,CC50,[14]; [44],34.7 µM
same,TGI,[14]; read-out: pTGI (converted),7.08 µM
same,GI50,[15],2.04 µM
same,CC50,[15]; [44],> 100 µM
same,TGI,[15]; read-out: pTGI (converted),66.1 µM
same,GI50,[16]; read-out: GI50,0.76 µM
same,GI50,[16]; read-out: pGI50 (converted),0.759 µM
same,TGI,[16]; read-out: pTGI (converted),2.75 µM
same,GI50,[17],0.105 µM
same,TGI,[17]; read-out: pTGI (converted),1.38 µM
same,GI50,[18],1.45 µM
same,CC50,[18]; [44],> 100 µM
same,TGI,[18]; read-out: pTGI (converted),> 100 µM
same,GI50,[19],0.138 µM
same,CC50,[19]; [44],93.3 µM
same,TGI,[19]; read-out: pTGI (converted),8.91 µM
same,GI50,[20],0.977 µM
same,CC50,[20]; [44],> 100 µM
same,TGI,[20]; read-out: pTGI (converted),50.1 µM
same,GI50,[21],0.525 µM
same,CC50,[21]; [44],> 100 µM
same,TGI,[21]; read-out: pTGI (converted),4.37 µM
same,GI50,[22],1.45 µM
same,CC50,[22]; [44],> 100 µM
same,TGI,[22]; read-out: pTGI (converted),47.9 µM
same,GI50,[23],12.9 µM
same,CC50,[23]; [44],> 100 µM
same,TGI,[23]; read-out: pTGI (converted),> 100 µM
same,GI50,[24],0.692 µM
same,CC50,[24]; [44],> 100 µM
same,TGI,[24]; read-out: pTGI (converted),12.9 µM
same,GI50,[25]; UACC-257,1.74 µM
same,CC50,"[25]; UACC-257, read-out: pLC50 (the source's name) (converted)",> 100 µM
same,TGI,"[25]; UACC-257, read-out: pTGI (converted)",8.13 µM
same,GI50,[26]; UACC-62,0.316 µM
same,CC50,"[26]; UACC-62, read-out: pLC50 (the source's name) (converted)",77.6 µM
same,TGI,"[26]; UACC-62, read-out: pTGI (converted)",2.09 µM
same,GI50,[27],2.82 µM
same,CC50,[27]; [44],> 100 µM
same,TGI,[27]; read-out: pTGI (converted),46.8 µM
same,GI50,[28]; OVCAR-4,4.27 µM
same,CC50,"[28]; OVCAR-4, read-out: pLC50 (the source's name) (converted)",> 100 µM
same,TGI,"[28]; OVCAR-4, read-out: pTGI (converted)",> 100 µM
same,GI50,[29]; OVCAR-8,11.2 µM
same,CC50,"[29]; OVCAR-8, read-out: pLC50 (the source's name) (converted)",> 100 µM
same,TGI,"[29]; OVCAR-8, read-out: pTGI (converted)",77.6 µM
same,GI50,[30],9.55 µM
same,CC50,[30]; [44],> 100 µM
same,TGI,[30]; read-out: pTGI (converted),69.2 µM
same,GI50,[31],3.02 µM
same,LC50,[31],> 100 µM
same,TGI,[31]; read-out: pTGI (converted),72.4 µM
same,GI50,[32],0.186 µM
same,LC50 (concentration killing 50% of cells),[32],> 100 µM
same,GI50,[33],6.03 µM
same,CC50,[33]; [44],89.1 µM
same,TGI,[33]; read-out: pTGI (converted),38.9 µM
same,GI50,[34],0.776 µM
same,LC50 (concentration killing 50% of cells),[34],> 100 µM
same,TGI,[34]; read-out: pTGI (converted),55 µM
same,GI50,[35],2.29 µM
same,LC50,[35],> 100 µM
same,TGI,[35]; read-out: pTGI (converted),21.9 µM
same,GI50,[36],0.0302 µM
same,LC50,[36],8.71 µM
same,TGI,[36]; read-out: pTGI (converted),0.12 µM
same,GI50,[37],6.92 µM
same,LC50,[37],> 100 µM
same,TGI,[37]; read-out: pTGI (converted),91.2 µM
same,GI50,[38],3.72 µM
same,LC50,[38],> 100 µM
same,TGI,[38]; read-out: pTGI (converted),64.6 µM
same,GI50,[39]; UO-31,0.437 µM
same,LC50,[39]; UO-31,> 100 µM
same,TGI,"[39]; UO-31, read-out: pTGI (converted)",7.24 µM
same,GI50,[40],3.8 µM
same,LC50 (50% lethal concentration),[40],> 100 µM
same,TGI,[40]; read-out: pTGI (converted),91.2 µM
same,GI50,[41],1.12 µM
same,LC50,[41],> 100 µM
same,TGI,[41]; read-out: pTGI (converted),28.2 µM
same,GI50,[42],1.55 µM
same,CC50,[42]; [44],> 100 µM
same,TGI,[42]; read-out: pTGI (converted),39.8 µM
same,GI50,[43],1.02 µM
same,LC50,[43],> 100 µM
same,TGI,[43]; read-out: pTGI (converted),14.1 µM
